Data from article PMC9082043 (RSC Advances, 2018).
Where two headings read alike, the source gives them in different places.

What was measured:
[1] = test system: NCI-H460 (human large cell lung cancer cells); test: MTT antiproliferative assay, NCI-H460; format: cell-based; settings: read-out: IC50 NCI-H460
Outline: (§1)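 MTT assay on HepG2, SK-OV-3, NCI-H460, BEL-7404 and normal HL-7702 cells, with 5-fluorouracil and cisplatin run alongside as positive controls.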

[2] = test system: SK-OV-3 (human ovarian cancer cells); test: MTT antiproliferative assay, SK-OV-3; format: cell-based; settings: read-out: IC50 SKOV-3
Outline: as §1

[3] = test system: HepG2 (human liver cancer cells); test: MTT antiproliferative assay, HepG2; format: cell-based; settings: read-out: IC50 HepG2
Outline: as §1

[4] = test system: HL-7702 (human liver normal cells); test: MTT cytotoxicity assay, HL-7702 normal cells; format: cell-based; settings: L02, 48 h, read-out: IC50 HL-7702
Outline: as §1

HepG2 xenograft = test: In vivo antitumor activity, HepG2 xenograft model; parameters: species or system SPF BALB/c nude mice
Outline: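 HepG2 xenografts in SPF BALB/c nude mice, randomised into vehicle, low-dose (10 mg kg−1), high-dose (20 mg kg−1) and paclitaxel (5 mg kg−1) groups. All were injected in 5% DMSO/saline (v/v). Tumours were measured twice weekly in two dimensions to give volume, mean ± SD, n = 6. The relative tumour increment rate (T/C, %) was taken at day 41.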

[5] = test system: BEL-7404 (human liver cancer cells); test: MTT antiproliferative assay, BEL-7404; format: cell-based; settings: read-out: IC50 BEL-7404, 48 h, mean ± SD of three experiments
Outline: as §1

[6] = MTT, 48 h, mean ± SD of three experiments

Q: With `O=c1[nH]cc(F)c(=O)[nH]1` [5-FU, 5-fluorouracil] as the compound, how does the IC50 ([1]; Homo sapiens, NCI-H460, 48 h) read?
A: The IC50 was 45.4 ± 0.94 µM.

Q: And the IC50 ([2]; Homo sapiens, SK-OV-3, 48 h)?
A: The IC50 was 26.3 ± 0.57 µM.

Q: And the IC50 ([3]; Homo sapiens, HepG2, 48 h)?
A: The IC50 was 32 ± 0.56 µM.

Q: And the IC50 [4]?
A: The IC50 was 58.7 ± 2.31 µM.

Q: How did the “T/C value (relative tumor increment rate)” value (HepG2 xenograft; 5 mg kg^−1 dose) turn out when `CC(=O)O[C@H]1C(=O)[C@@]2(C)[C@H]([C@H](OC(=O)c3ccccc3)[C@]3(O)C[C@H](OC(=O)[C@H](O)[C@@H](NC(=O)c4ccccc4)c4ccccc4)C(C)=C1C3(C)C)[C@]1(OC(C)=O)CO[C@@H]1C[C@@H]2O` [Paclitaxel, paclitaxel] was run?
A: Its value is 19.0%.

Q: What about the “effect on tumour volume in mice” value (HepG2 xenograft; 3a1 10 and 20 mg kg^−1, paclitaxel 5 mg kg^−1, compared with control) of the same compound?
A: Its value is “significantly inhibited the increase in the tumour volume”.

Q: With `N.N.[Cl][Pt][Cl]` [Cisplatin, cisplatin] as the compound, how does the IC50 [1, 6] read?
A: Its IC50 is 20.4 ± 0.5 µM.

Q: What about the IC50 [2, 6] of the same compound?
A: The IC50 was 15.6 ± 1.7 µM.

Q: What about the IC50 [5] of the same compound?
A: Its IC50 is 14.7 ± 0.66 µM.

Q: And the IC50 [3, 6]?
A: Its IC50 is 10.1 ± 0.71 µM.
